# An excerpt weighted towards active compounds, which were near 2.6% of everything screened.
# TbMetRS inhib: T. brucei MetRS inhibitors, primary screen, biochemical, luminescence. methionyl-tRNA synthetase (Trypanosoma brucei brucei). purified T. brucei MetRS, ATP depletion, Kinase-Glo luminescence. inhibition, % at 11.9 µM. 360,000 tested, 0.4% active. AID 624268, 2012;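 active = inhibition above a per-plate cutoff of the control wells' mean inhibition plus 3 SD, cut at about 5.5% in these data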;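 also: 0% = DMSO wells median and 100% = median of wells with control inhibitor compound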
#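 Dosing: 11.9 µM compound single dose, 0.9% DMSO; Assay system: purified T. brucei MetRS enzyme; Measured by: Kinase-Glo luciferase luminescence reporting remaining unconsumed ATP; Schedule: 15 min plus 2 h at 25 °C.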
# ABCB6 inh 2: ABCB6 transporter inhibitors, primary screen, K562-ABCB6 cells, flow cytometry, MLPCN library | ATP-binding cassette sub-family B member 6 (Homo sapiens), Q9NP58 | K562-ABCB6 porphyrin accumulation, 1 h; hits give low values | fluorescence ratio to DMSO, % at 10 µM | 360,000 tested, 0.19% active | AID 602162, 2011;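 active = fluorescence ratio to DMSO below 75%, the collection mean minus 3 SD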;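 also: signal is porphyrin accumulated inside mitochondria; 100% equals median channel fluorescence of DMSO control wells; lower ratio means ABCB6 inhibition with less porphyrin fluorescence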
# MC4R barr agon: MC4R agonists recruiting beta-arrestin, primary screen, cell-based, luminescence, agonist arm of biased-ligand search; Melanocortin receptor 4 (Homo sapiens), P32245; U2OS MC4R beta-arrestin complementation; percent of melanotan II response, DMSO zero; activation, % at 8.9 µM; 360,000 tested, 0.98% active; AID 540308, 2011;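 active = activation above a per-plate cutoff, the mean activation of sample wells on that plate plus 3 SD, cut at about 8% in these data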
# Target sequence (P32245 whole entry, looked up): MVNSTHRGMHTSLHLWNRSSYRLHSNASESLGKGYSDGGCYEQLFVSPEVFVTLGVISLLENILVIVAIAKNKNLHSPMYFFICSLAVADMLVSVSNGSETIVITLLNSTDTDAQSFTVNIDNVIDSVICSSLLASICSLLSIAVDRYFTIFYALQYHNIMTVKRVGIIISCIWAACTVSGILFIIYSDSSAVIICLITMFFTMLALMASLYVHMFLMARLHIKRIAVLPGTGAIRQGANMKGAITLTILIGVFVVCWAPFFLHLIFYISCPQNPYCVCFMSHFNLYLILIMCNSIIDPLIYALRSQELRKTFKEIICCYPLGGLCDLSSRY
# MC4R antagonist: MC4R antagonists of cAMP signaling, primary screen, cell-based, TR-FRET, antagonist arm of biased-ligand search | 360,000 tested, 0.48% active | AID 540295, 2011 | inhibition, % at 6.5 µM | Melanocortin receptor 4 (Homo sapiens), P32245 | MC4R-expressing cells, MTII-stimulated cAMP, LANCE TR-FRET;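 active = inhibition above its plate's cutoff, the mean of tested wells on that plate plus 3 SD, cut at about 29% in these data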;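 also: 0% = Melanotan II alone and 100% = Melanotan II plus saturating MCL0020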
#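 System: U2OS-MC4R stable cell line; Technique: Eu-cAMP/anti-cAMP TR-FRET, emission 671 nm; Repeats: single well per compound; Also added: Melanotan II; Dosing: one concentration, 6.5 µM nominal; Schedule: 30-min compound, 1-h challenge, 1-h detection, room temperature.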
# iPSC survival up: enhancers of single-cell hiPSC survival, primary screen, ATPlite luminescence | 100% = ROCK inhibitor wells, 0% = DMSO | survival enhancement, % at 20 µM | 360,000 tested, 0.044% active; in the data active = survival enhancement above about 18%;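 also: cells exposed to compounds for 16 hours before the ATP read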
# Granule exo inh: LAMP-1 surface exposure blockers, TALL-104 cells – cell-based, flow cytometry, MLPCN library, primary screen. TALL-104 LAMP-1 surface exposure; cells stimulated with thapsigargin and PMA. inhibition, % at 10 µM. 360,000 tested, 0.66% active;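 active = inhibition above about 55%, limit read from the data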
# * hit, by the source's call; i = inactive.
SMILES,TbMetRS inhib,ABCB6 inh 2,MC4R barr agon,MC4R antagonist,iPSC survival up,Granule exo inh
O=C(CCNc1ccc(Cc2ccncc2)cc1)c1ccc([N+](=O)[O-])cc1,1,99,0,21,1,90*
OC(CNCC1CCCO1)Cn1c2ccc(Cl)cc2c2cc(Cl)ccc21 (stereo unspecified),0,92,8.9*,-7,-3,54
Cc1ccc(OCC(=O)c2c[nH]c3ccccc23)c([N+](=O)[O-])n1,5,98,-3,7,0,-3
NS(=O)(=O)c1cccc(NC(=O)COC(=O)Cn2cnc3ccccc32)c1,0,94,-2,8,0,-4
C[N+](C)=C1SCC(C)(/C=N/O)S1 (stereo unspecified),0,95,0,1,0,108*
CC(C)COC(=O)N(C)C[C@H]1OCc2cnnn2CCCC(=O)N([C@H](C)CO)C[C@@H]1C,0,98,1,3,0,-2
N#Cc1nc(-c2ccc(Cl)cc2)oc1NCc1cccc2c1OCO2,0,89,8.5*,2,-2,-4
O=C(N/N=C/c1ccc(-c2ccc([N+](=O)[O-])cc2)o1)[C@H]1C[C@@H]1c1ccccc1,0,104,-2,3,1,62*
CCOC(=O)CSc1c(-c2cccs2)[nH]c2ccccc12,0,103,8.6*,2,-2,0
Cc1ccc(NN2C(=O)C=C(c3ccccc3)C2=O)cc1,-2,96,2,-16,0,67*
Cc1cccc(C)c1-n1nnnc1SCSc1nnnn1-c1c(C)cccc1C,-1,98,8.7*,1,-2,1
Cc1ccc(C(=O)N2CCCc3ccccc32)c(F)c1F,-1,84,-1,3,0,4
COC(=O)c1sc(NC(=O)c2cccc([N+](=O)[O-])c2)c(C(N)=O)c1C,0,96,-1,4,-1,-1
O=C(Nc1ccc(Cl)c(Cl)c1)c1ccc2c(c1)OCO2,0,96,9.3*,9,0,18
COc1ccc(/C=C/C(=O)OCC(=O)NCc2ccccc2Cl)cc1OC,0,104,0,-1,0,0
COC(=O)c1cc(S(=O)(=O)N2CCCCC2)c[nH]1,-1,96,1,-2,0,-1
O=C(CN1C(=O)/C(=C\c2ccc(F)cc2)Oc2ccccc21)NCc1ccco1,0,98,1,11,1,-2
COc1ccc(/C=C/C(=O)Nc2cc(C)nn2-c2nc3ccccc3n2Cc2cccc([N+](=O)[O-])c2)cc1,0,103,8.6*,-2,1,2
O=S(=O)(/N=C(/Nc1cccc2ccccc12)c1ccccc1)c1ccc(Br)cc1,0,103,5,15,0,47
N#C/C(=C\c1cn(Cc2ccc(F)cc2)c2ccccc12)C(=O)NCc1ccco1,0,102,9.1*,5,-2,1
O=C(Nc1ccccc1F)c1ccc2nc(N3C(=O)CCC3=O)sc2c1,-1,96,0,33*,1,-8
O=S(=O)(NCCCSc1ccccc1)c1ccccc1F,-1,93,0,2,0,15
CC/C(=C\C1CCCCC1)C(NP(=O)(c1ccccc1)c1ccccc1)c1ccccc1 (stereo unspecified),0,89,-1,9,0,59*
COc1ccc(OC)c(-c2csc(NC(=O)Cc3cccs3)n2)c1,0,99,-1,6,-1,-6
COC(=O)C(Cc1ccccc1)NC(=O)CCC(=O)NC(C)CCc1ccccc1 (stereo unspecified),0,98,1,16,0,15

# Source: PubChem BioAssay
